How the values were obtained:
DLD-1 = assay: In vitro inhibitory concentration required to inhibit the growth of DLD-1 cells under continuous exposure conditions for 3-4 days; format: functional, cell-based; details: Homo sapiens
Outline: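 Human colon cancer DLD-1 cells were exposed to compound continuously for 3–4 days and growth inhibition was measured. IC50 is given ± SEM, with n the number of experiments.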

P388 = assay: Fold resistance calculated as the inhibition concentration ratio between retrovirally transformed P388/VMDRC.04 and parental P388 cells; format: functional
Outline: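 P-glycoprotein-mediated efflux assessed in murine P388/VMDRC.04, a retrovirally transformed multidrug-resistant subline of P388/S leukemia cells, alongside parental P388 cells. Growth inhibition IC50 was measured in each line. Fold resistance is the IC50 ratio of P388/VMDRC.04 to parental P388.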

U-937 = assay: In vitro inhibitory concentration required to inhibit the growth of U937 cells was determined by mitotic block reversibility assay; format: functional; details: Homo sapiens
Outline: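 Reversibility assay in human histiocytic lymphoma U937 cells. After drug washout, flow cytometry scored whether a complete mitotic block was still maintained 10 h later.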

Compound	IC50 (DLD-1)	FR (P388)	IC99 (U-937)
C=C1C[C@@H]2CC[C@@]34C[C@@H]5O[C@@H]6C(O[C@H]7CC[C@H](CC(=O)O[C@@H]8[C@@H](OC)[C@@H](O)[C@H](CCO)O[C@H]8C[C@H]8O[C@@H](CC[C@@H]1O2)C[C@@H](C)C8=C)O[C@@H]7[C@@H]6O3)[C@H]5O4	1.8 nM	12	0.1 µM
C=C1C[C@@H]2CC[C@@]34C[C@@H]5O[C@@H]6C(O[C@H]7CC[C@H](CC(=O)O[C@@H]8[C@@H](OC)[C@@H](O)[C@@H](CC(O)CO)O[C@H]8C[C@H]8O[C@@H](CC[C@@H]1O2)C[C@@H](C)C8=C)O[C@@H]7[C@@H]6O3)[C@H]5O4 (stereo partly specified)	12 nM	20	0.065 µM
C=C1C[C@@H]2CC[C@@]34C[C@@H]5O[C@@H]6C(O[C@H]7CC[C@H](CC(=O)O[C@@H]8[C@@H](OC)[C@H](O)[C@H](CO)O[C@H]8C[C@H]8O[C@@H](CC[C@@H]1O2)C[C@@H](C)C8=C)O[C@@H]7[C@@H]6O3)[C@H]5O4	2.6 nM	8.5	0.3 µM
C=C1C[C@@H]2CC[C@@]34C[C@@H]5O[C@@H]6C(O[C@H]7CC[C@H](CC(=O)O[C@@H]8[C@@H](OC)[C@H](O)[C@H](CCO)O[C@H]8C[C@H]8O[C@@H](CC[C@@H]1O2)C[C@@H](C)C8=C)O[C@@H]7[C@@H]6O3)[C@H]5O4	1.8 nM	10	0.3 µM
C=C1C[C@@H]2CC[C@@]34C[C@@H]5O[C@@H]6C(O[C@H]7CC[C@H](CC(=O)O[C@H]8C(CC9OC(CCC1O2)C[C@@H](C)C9=C)O[C@H]1C[C@H]2O[C@@]9(C[C@@H]%10O[C@]%11(C[C@H](C)[C@@H]%12O[C@H]([C@@H](O)C[C@@H](O)CO)C[C@@H]%12O%11)C[C@H](C)[C@@H]%10O9)C[C@H]2O[C@H]1[C@@H]8C)O[C@@H]7[C@@H]6O3)[C@H]5O4 (stereo partly specified)	0.74 nM	2.8	0.025 µM
C=C1C[C@@H]2CC[C@@]34C[C@@H]5O[C@@H]6C(O[C@H]7CC[C@H](CC(=O)O[C@@H]8[C@@H](OC)[C@H](CO)O[C@H]8C[C@H]8O[C@@H](CC[C@@H]1O2)C[C@@H](C)C8=C)O[C@@H]7[C@@H]6O3)[C@H]5O4	1 nM	2.8	0.1 µM
C=C1C2C[C@@H]3O[C@@H](C[C@H](O)CO)[C@H](OC)[C@H]3OC(=O)C[C@H]3CC[C@@H]4OC5[C@H]6O[C@H]7C[C@](CC[C@H]8CC(=C)[C@H](CC[C@@H](C[C@H]1C)O2)O8)(OC6[C@H]4O3)O[C@H]57	6.4 nM	8.2	0.1 µM
